Calls of active or inactive are those of the source. No cut-off for these calls is given here. A value given as a limit tells only on which side of the number the result lay.

The subject of one experiment is Leishmania mexicana. The experiment is described as follows: Antileishmanial activity against Leishmania mexicana WHO-MOHM/B2/82/BELZ promastigote at 40 ug/mL by XTT assay. In kind it is functional, organism-based. The procedure, abridged:
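Promastigotes of L. mexicana (WHO-MOHM/B2/82/BELZ), cultured by established protocols, in a colorimetric growth assay; read-out is reduction of the tetrazolium salt XTT to a water-soluble formazan. Compounds tested at 40 µg/mL.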
On the technique in general: Formazan colour is commonly taken as a measure of viable cells.

In another experiment the test system is Trypanosoma cruzi. The experiment is described as follows: Antitrypanosomal activity against Trypanosoma cruzi Tulahuen at 50 ug/mL by beta-galactosidase assay. It counts as functional, organism-based. The procedure, abridged: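 A transgenic T. cruzi expressing β-galactosidase (Tulahuen strain, clone C4) was used. Growth of the intracellular stage was read from cleavage of the colorimetric substrate chlorophenol red-β-D-galactoside. Compounds tested at 50 µg/mL.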

In the next experiment the test system is Vero. The experiment is described as follows: Cytotoxicity against african green monkey Vero cells after 4 hrs by MTT assay. It counts as cell-based. As to conditions: Chlorocebus sabaeus.
For another experiment, the system named is Plasmodium falciparum. Briefly: Antiplasmodial activity against chloroquine-resistant Plasmodium falciparum W2. In kind it is functional, organism-based.

For the compound `CC(=O)OC[C@@H]1O[C@@H](Oc2c(-c3cc(O)c(O)c(O)c3)oc3cc(O)cc(O)c3c2=O)[C@H](O)[C@H]1OC(C)=O`, the result in the experiment on Leishmania mexicana and in the experiment with Trypanosoma cruzi was inactive. Moreover, the IC50 – broadly, the concentration at which inhibition is half-maximal – with Vero turned out to be 456 µM.

In the case of `O=C(Oc1cc(O)cc2oc(-c3ccc(O)c(O)c3)c(O[C@@H]3O[C@@H](CO)[C@H](O)[C@H]3O)c(=O)c12)c1cc(O)c(O)c(O)c1`, the IC50 with Plasmodium falciparum stood at 14.5 µM; with Vero it was 86.5 µM. Besides, the outcome in the experiment with Leishmania mexicana and with Trypanosoma cruzi was inactive.

Consider `Oc1cc(O)c2c(c1)O[C@H](c1ccc(O)c(O)c1)[C@H](O)C2` [(-)-EPICATECHIN], for which the IC50 in the experiment with Plasmodium falciparum is more than 50 µM; with Vero, 184 µM.

For the compound `O=c1c(O[C@@H]2O[C@@H](CO)[C@H](O)[C@H]2O)c(-c2cc(O)c(O)c(O)c2)oc2cc(O)cc(O)c12`, the IC50 in the experiment with Plasmodium falciparum turned out to be 27.8 µM. In addition, the outcome in the experiment with Leishmania mexicana and in the experiment with Trypanosoma cruzi was inactive.

For the compound `CC(=O)O[C@@H]1[C@@H](O)[C@H](Oc2c(-c3cc(O)c(O)c(O)c3)oc3cc(O)cc(O)c3c2=O)O[C@H]1CO`, the result in the experiment with Leishmania mexicana and in the experiment with Trypanosoma cruzi was inactive.

(Values after ChEMBL document CHEMBL1157951, “Weakly antimalarial flavonol arabinofuranosides from Calycolpus warszewiczianus” (J Nat Prod, 2006).)
